# Measurements published in ChEMBL document CHEMBL1828528, “Acyclic nucleoside thiophosphonates as potent inhibitors of HIV and HBV replication” (Eur J Med Chem, 2011).
# The source made the active and inactive calls. No cut-off for these calls is given here.
# Columns and labels:
# [1] = Stability of compound in presence of CEM-SS cell extract assessed as compound degradation after 24 hrs by HPLC analysis; format: physicochemical; settings: human, read-out: Activity
# Summary of the method: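 Compound diluted to 0.1 mM final in one of two media and incubated at 37 °C: RPMI-1640 with 10% heat-inactivated FCS, or CEM-SS cell extract (soluble proteins 3 mg/mL in 10 mM Tris-HCl pH 7.4, 140 mM KCl). Aliquots were taken over time, frozen at −80 °C, then run on C18 reverse-phase HPLC with on-line filtration, TEAB/acetonitrile gradient and 260 nm detection. Degradation products were identified by co-injection.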
# [2] = test system: Human immunodeficiency virus 1; test: Antiviral activity against HIV1 clade D isolate 1649 infected in human H9 cells assessed as inhibition of viral replication; format: functional, organism-based; settings: Human immunodeficiency virus 1, clade D isolate 1649, H9
# Summary of the method: (§1)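 H9 cells infected with HIV-1 clinical isolates of clades A, B, C, D, A/E, F and G, in the presence of graded compound concentrations. EC50 is the concentration reducing viral replication by 50%.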
# [3] = test system: Human immunodeficiency virus 1; test: Antiviral activity against 100 TCID50 wild-type Human immunodeficiency virus 1 3B infected in CEM cells assessed as inhibition of syncytia formation after 4 days by microscopic analysis; format: functional, organism-based; settings: CCRF-CEM, 96 h
# Summary of the method: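 Human CEM cells (~3 × 10^5 cells/cm3) infected with 100 CCID50/mL HIV-1 IIIB and seeded into wells holding compound dilutions. After 4 days at 37 °C, giant-cell (syncytium) formation was scored microscopically. EC50 is the concentration inhibiting syncytia formation by 50%.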
# [4] = Cytotoxicity against feline kidney CRFK cells up to 200 uM; format: cell-based, Felis catus; settings: cat
# Summary of the method: (§2)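 Uninfected confluent Vero, CrFK, HEL or HeLa cultures incubated with serial compound dilutions (up to 200 μM) for the same period as the antiviral assays. Minimal toxic concentration is the lowest giving microscopically detectable alteration of cell morphology.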
# Human respirovirus 3 = test: Antiviral activity against Parainfluenza virus 3 infected in african green monkey Vero cells assessed as inhibition of virus-induced cytopathic effect up to 200 uM measured on day 3 post infection by microscopic analysis; format: functional, organism-based
# Summary of the method: (§3)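 Confluent Vero cell monolayers inoculated with 100 CCID50 of virus. Compound added after 1–2 h adsorption, tested up to 200 μM. Microscopic CPE scoring on day 3 post infection versus untreated controls.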
# [5] = test system: Human immunodeficiency virus 1; test: Antiviral activity against HIV1 clade B isolate 2056 infected in human H9 cells assessed as inhibition of viral replication; format: functional, organism-based; settings: Human immunodeficiency virus 1, clade B isolate 2056, H9; summary of the method: as §1
# Hepatitis B virus = test: Antiviral activity against Hepatitis B virus infected in human HepAD38 cells assessed as reduction in viral DNA level after 6 days by real time quantitative PCR analysis; format: functional, organism-based; settings: HePAD38, 144 h
# Summary of the method: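 Tetracycline-regulated HepAD38 cells (5 × 10^5) induced after 2–3 days by PBS wash and feeding with medium lacking tetracycline and G418, with or without compound. Medium changed at day 3. Intracellular HBV DNA quantified by TaqMan Q-PCR at day 6 post induction against a full-genome plasmid standard curve, expressed as % of untreated. Actives retested.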
# [6] = test system: Human immunodeficiency virus 1; test: Antiviral activity against HIV1 clade C isolate 2914 infected in human H9 cells assessed as inhibition of viral replication; format: functional, organism-based; settings: Human immunodeficiency virus 1, clade C isolate 2914, H9; summary of the method: as §1
# [7] = test system: Human immunodeficiency virus 1; test: Antiviral activity against HIV1 clade A/E isolate 2165 infected in human H9 cells assessed as inhibition of viral replication; format: functional, organism-based; settings: Human immunodeficiency virus 1, clade A/E isolate 2165, H9; summary of the method: as §1
# [8] = test system: Human immunodeficiency virus 1; test: Antiviral activity against HIV1 clade C isolate 4110 infected in human H9 cells assessed as inhibition of viral replication; format: functional, organism-based; settings: Human immunodeficiency virus 1, clade C isolate 4110, H9; summary of the method: as §1
# Vero = test: Cytotoxicity against african green monkey Vero cells up to 200 uM; format: cell-based; settings: chlorocebus sabaeus; summary of the method: as §2
# [9] = test system: Human immunodeficiency virus 2; test: Antiviral activity against 100 TCID50 wild-type Human immunodeficiency virus type 2 ROD infected in C8166 cells assessed as inhibition of syncytia formation after 4 days by microscopic analysis; format: functional, organism-based; settings: Human immunodeficiency virus 2, ISOLATE ROD, C8166, 96 h
# Coxsackievirus B4 = test: Antiviral activity against Coxsackie virus B4 infected in HeLa cells assessed as inhibition of virus-induced cytopathic effect up to 200 uM measured on day 3 post infection by microscopic analysis; format: functional, organism-based
# Summary of the method: (§4)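 HeLa monolayers at confluency infected with 100 CCID50 of virus. Compound dilutions up to 200 μM added after 1–2 h adsorption. Cytopathic effect recorded microscopically on day 3 relative to untreated controls.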
# Punta Toro virus = test: Antiviral activity against Punta Toro virus infected in african green monkey Vero assessed as inhibition of virus-induced cytopathic effect cells up to 200 uM measured on day 3 post infection by microscopic analysis; format: functional, organism-based; summary of the method: as §3
# [10] = test system: Human immunodeficiency virus 1; test: Antiviral activity against 125 TCID50 wild type HIV1 LAI infected in human H9 cells assessed as reduction in viral replication measured on day 7 post infection by reverse transcriptase activity; format: functional, organism-based; settings: Human immunodeficiency virus 1, LAI, H9, 168 h
# Summary of the method: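 PHA-P-activated PBMC (1.5 × 10^5; donor cells stimulated 3 days with 1 μg/mL PHA-P plus 5 IU/mL IL-2) or H9 cells (5 × 10^5) in RPMI-1640/10% FCS. Cells pre-treated 30 min with graded compound concentrations, then infected with HIV-1 LAI (100 or 125 TCID50). Supernatant RT activity read on day 7. EC50 from quadratic fit of % inhibition; triplicates, PBMC repeated with a second donor.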
# [11] = test system: Mammalian orthoreovirus 1; test: Antiviral activity against Reovirus 1 infected in african green monkey Vero cells assessed as inhibition of virus-induced cytopathic effect up to 200 uM measured on day 3 post infection by microscopic analysis; format: functional, organism-based; summary of the method: as §3
# [12] = Cytotoxicity against human HuH7 cells; format: cell-based; settings: Huh-7 cells
# [13] = Cytotoxicity against […]-activated human H9 cells on day 7 by MTT assay; format: cell-based
# Summary of the method: (§5)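 Uninfected PHA-P-activated PBMC and H9 cells exposed to graded compound concentrations. Viability by MTT on day 7. CC50 from quadratic fit of % viability against concentration; triplicates.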
# [14] = Cytotoxicity against human HEL cells assessed as alteration in cellular morphology by microscopic analysis; format: cell-based; summary of the method: as §2
# Influenza B virus = test: Antiviral activity against influenza B virus; format: functional, organism-based
# Influenza A virus = test: Antiviral activity against influenza A virus; format: functional, organism-based
# [15] = Cytotoxicity against human HepAD38 cells; format: cell-based
# [16] = test system: Respiratory syncytial virus; test: Antiviral activity against Respiratory syncytial virus infected in HeLa cells assessed as inhibition of virus-induced cytopathic effect up to 200 uM measured on day 3 post infection by microscopic analysis; format: functional, organism-based; summary of the method: as §4
# [17] = Cytotoxicity against […]-activated human PBMC on day 7 by MTT assay; format: cell-based; summary of the method: as §5
# [18] = test system: Human immunodeficiency virus 1; test: Antiviral activity against HIV1 clade B isolate 2101 infected in human H9 cells assessed as inhibition of viral replication; format: functional, organism-based; settings: Human immunodeficiency virus 1, clade B isolate 2101, H9; summary of the method: as §1
# [19] = test system: Human immunodeficiency virus 1; test: Antiviral activity against HIV1 clade G isolate 3187 infected in human H9 cells assessed as inhibition of viral replication; format: functional, organism-based; settings: Human immunodeficiency virus 1, clade G isolate 3187, H9; summary of the method: as §1
smiles,measurement,setting,value
Nc1ncnc2c1ncn2CCOCP(=O)([O-])[S-].[Na+].[Na+] (configuration not stated),metabolised at 24 h,[1],< 1%
same,EC50,[2],2.77 µM
same,EC50,[3],16 µM
same,Activity,[4],Non-toxic
same,inhibition,Human respirovirus 3,inactive
same,EC50,[5],3.41 µM
same,EC50,Hepatitis B virus,3 µM
same,EC50,[6],0.49 µM
same,EC50,[7],0.3 µM
same,EC50,[8],0.45 µM
same,Activity,Vero,Non-toxic
same,EC50,[9],23 µM
same,inhibition,Coxsackievirus B4,inactive
same,inhibition,Punta Toro virus,inactive
same,EC50,[10],1.9 µM
same,inhibition,[11],inactive
same,CC50,[12],> 150 µM
same,CC50 at 7 day,[13],> 30 µM
same,MCC,[14],> 200 µM
same,Activity,Influenza B virus,inactive
same,Activity,Influenza A virus,inactive
same,CC50,[15],> 150 µM
same,inhibition,[16],inactive
same,CC50 at 7 day,[17],> 30 µM
same,EC50,[18],0.49 µM
same,EC50,[19],0.88 µM
C[C@H](Cn1cnc2c(N)ncnc21)OCP(=O)([O-])[S-].[Na+].[Na+] (some centres not stated),metabolised at 24 h,[1],< 1%
same,EC50,[2],0.71 µM
same,EC50,[3],14 µM
same,Activity,[4],Non-toxic
same,inhibition,Human respirovirus 3,inactive
same,EC50,[5],0.45 µM
same,EC50,Hepatitis B virus,2.8 µM
same,EC50,[6],0.38 µM
same,EC50,[7],0.34 µM
same,EC50,[8],0.54 µM
same,Activity,Vero,Non-toxic
same,EC50,[9],7.9 µM
same,inhibition,Coxsackievirus B4,inactive
same,inhibition,Punta Toro virus,inactive
same,EC50,[10],0.38 µM
same,inhibition,[11],inactive
same,CC50,[12],> 150 µM
same,CC50 at 7 day,[13],> 100 µM
same,MCC,[14],> 200 µM
same,Activity,Influenza B virus,inactive
same,Activity,Influenza A virus,inactive
same,CC50,[15],> 150 µM
same,inhibition,[16],inactive
same,CC50 at 7 day,[17],> 100 µM
same,EC50,[18],0.47 µM
same,EC50,[19],0.12 µM
